Source: ChEMBL document CHEMBL5661979, “Pharmacological inhibition of BMK1 suppresses tumor growth through promyelocytic leukemia protein” (Cancer Cell, 2010)
The source made the active and inactive calls. No cut-off for these calls is given here.

Tests used:
[1] = target: Interleukin-1 receptor-associated kinase 4 (Homo sapiens, UniProt Q9NWZ3); assay: Inhibition of IRAK4 in human HeLa cells lysate pre incubated for 15 mins followed by ATP acyl phosphate probe addition and measured after 10 mins by LC-MS/MS analysis; assay type: subcellular
[2] = target: DNA-dependent protein kinase catalytic subunit (Homo sapiens, UniProt P78527); assay: Inhibition of PRKDC in human HeLa cells lysate at 50 uM pre incubated for 15 mins followed by ATP acyl phosphate probe addition and measured after 10 mins by LC-MS/MS analysis relative to control; assay type: subcellular; settings: time 25.0 min
[3] = target: Interleukin-1 receptor-associated kinase 1 (Homo sapiens, UniProt P51617); assay: Inhibition of IRAK1 in human HeLa cells lysate at 10 uM pre incubated for 15 mins followed by ATP acyl phosphate probe addition and measured after 10 mins by LC-MS/MS analysis relative to control; assay type: subcellular; settings: time 25.0 min
Sequence of Interleukin-1 receptor-associated kinase 1 (P51617 whole entry, looked up): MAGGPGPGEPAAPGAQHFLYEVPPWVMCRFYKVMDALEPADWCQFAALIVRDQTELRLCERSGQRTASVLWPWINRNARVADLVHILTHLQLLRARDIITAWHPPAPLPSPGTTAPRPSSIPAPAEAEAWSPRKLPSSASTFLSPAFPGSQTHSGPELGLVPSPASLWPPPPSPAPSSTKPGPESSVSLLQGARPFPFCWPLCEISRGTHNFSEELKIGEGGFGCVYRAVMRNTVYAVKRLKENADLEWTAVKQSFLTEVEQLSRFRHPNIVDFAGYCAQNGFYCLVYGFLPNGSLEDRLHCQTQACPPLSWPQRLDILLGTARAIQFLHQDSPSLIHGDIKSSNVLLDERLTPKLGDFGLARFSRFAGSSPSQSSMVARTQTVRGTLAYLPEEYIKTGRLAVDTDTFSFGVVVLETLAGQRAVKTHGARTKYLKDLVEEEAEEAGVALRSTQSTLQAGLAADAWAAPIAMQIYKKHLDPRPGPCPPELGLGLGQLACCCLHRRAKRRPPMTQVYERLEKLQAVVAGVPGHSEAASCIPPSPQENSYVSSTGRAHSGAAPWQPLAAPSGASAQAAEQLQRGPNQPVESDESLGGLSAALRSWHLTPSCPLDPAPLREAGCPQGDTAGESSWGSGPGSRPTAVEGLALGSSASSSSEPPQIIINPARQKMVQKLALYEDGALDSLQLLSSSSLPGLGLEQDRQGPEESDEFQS

Lewis lung carcinoma = assay: Antitumor activity against PML knock down mouse LL2 cells allografted in C57Bl/6 mouse assessed as reduction tumor growth at 50 mg/kg, ip administered on day 7 post implantation measured after 17 days; assay type: functional, organism-based; settings: time 10.0 day
[4] = target: Tyrosine-protein kinase Fer (Homo sapiens, UniProt P16591); assay: Inhibition of FER in human HeLa cells lysate at 2 uM pre incubated for 15 mins followed by ATP acyl phosphate probe addition and measured after 10 mins by LC-MS/MS analysis relative to control; assay type: subcellular; settings: time 25.0 min
Sequence of Tyrosine-protein kinase Fer (P16591 whole entry, looked up): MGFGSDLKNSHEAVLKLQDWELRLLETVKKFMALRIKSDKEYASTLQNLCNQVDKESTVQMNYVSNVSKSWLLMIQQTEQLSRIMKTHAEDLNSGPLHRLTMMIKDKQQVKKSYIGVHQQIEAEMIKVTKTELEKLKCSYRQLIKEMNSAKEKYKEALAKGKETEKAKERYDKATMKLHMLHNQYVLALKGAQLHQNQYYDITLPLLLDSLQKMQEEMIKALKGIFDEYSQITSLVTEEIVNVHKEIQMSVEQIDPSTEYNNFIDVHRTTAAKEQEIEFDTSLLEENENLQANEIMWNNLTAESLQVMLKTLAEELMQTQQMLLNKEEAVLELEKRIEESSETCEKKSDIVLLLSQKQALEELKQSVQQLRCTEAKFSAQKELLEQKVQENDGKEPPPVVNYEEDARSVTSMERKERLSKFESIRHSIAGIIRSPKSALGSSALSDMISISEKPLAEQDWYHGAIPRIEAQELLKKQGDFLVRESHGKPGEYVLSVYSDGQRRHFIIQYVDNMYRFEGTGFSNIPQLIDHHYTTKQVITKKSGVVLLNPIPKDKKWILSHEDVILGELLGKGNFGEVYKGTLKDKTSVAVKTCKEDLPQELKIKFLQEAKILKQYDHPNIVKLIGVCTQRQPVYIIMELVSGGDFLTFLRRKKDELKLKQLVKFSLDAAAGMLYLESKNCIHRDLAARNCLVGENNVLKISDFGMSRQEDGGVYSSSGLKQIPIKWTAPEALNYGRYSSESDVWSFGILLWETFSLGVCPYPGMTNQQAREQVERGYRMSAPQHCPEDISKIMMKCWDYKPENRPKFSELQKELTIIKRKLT

[5] = target: Ribosomal protein S6 kinase alpha-5 (Homo sapiens, UniProt O75582); assay: Inhibition of MSK1 in human HeLa cells lysate pre incubated for 15 mins followed by ATP acyl phosphate probe addition and measured after 10 mins by LC-MS/MS analysis; assay type: subcellular
[6] = target: T1, Mixed lineage kinase domain-like protein (Homo sapiens) (UniProt Q8NB16); assay: Inhibition of MLKL in human HeLa cells lysate at 10 uM pre incubated for 15 mins followed by ATP acyl phosphate probe addition and measured after 10 mins by LC-MS/MS analysis relative to control; assay type: subcellular; settings: time 25.0 min
T1 sequence (whole entry): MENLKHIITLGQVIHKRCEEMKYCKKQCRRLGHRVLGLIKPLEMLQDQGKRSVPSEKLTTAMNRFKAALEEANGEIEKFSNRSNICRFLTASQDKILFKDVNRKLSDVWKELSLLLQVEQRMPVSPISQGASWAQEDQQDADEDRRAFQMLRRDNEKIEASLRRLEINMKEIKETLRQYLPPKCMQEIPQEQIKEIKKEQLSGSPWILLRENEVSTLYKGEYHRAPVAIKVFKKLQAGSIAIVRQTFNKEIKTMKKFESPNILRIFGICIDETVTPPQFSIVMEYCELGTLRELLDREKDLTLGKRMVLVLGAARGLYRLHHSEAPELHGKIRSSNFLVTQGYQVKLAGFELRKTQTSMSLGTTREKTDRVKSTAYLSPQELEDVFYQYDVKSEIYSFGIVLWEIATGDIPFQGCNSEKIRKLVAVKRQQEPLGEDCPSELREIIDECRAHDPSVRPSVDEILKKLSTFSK

[7] = target: Macrophage-stimulating protein receptor (Homo sapiens, UniProt Q04912); assay: Inhibition of RON in human HeLa cells lysate pre incubated for 15 mins followed by ADP acyl phosphate probe addition and measured after 10 mins by LC-MS/MS analysis; assay type: subcellular
Sequence of Macrophage-stimulating protein receptor (Q04912 25-304 limits assumed): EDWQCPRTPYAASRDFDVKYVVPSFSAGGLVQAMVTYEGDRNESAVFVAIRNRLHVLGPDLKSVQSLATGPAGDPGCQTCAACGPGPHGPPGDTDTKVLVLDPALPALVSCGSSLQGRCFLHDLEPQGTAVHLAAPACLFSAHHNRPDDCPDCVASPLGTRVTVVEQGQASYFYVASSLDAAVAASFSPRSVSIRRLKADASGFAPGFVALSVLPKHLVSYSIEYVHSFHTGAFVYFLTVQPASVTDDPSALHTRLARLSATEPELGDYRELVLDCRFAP
Sequence of Macrophage-stimulating protein receptor (Q04912 310-1400 limits assumed): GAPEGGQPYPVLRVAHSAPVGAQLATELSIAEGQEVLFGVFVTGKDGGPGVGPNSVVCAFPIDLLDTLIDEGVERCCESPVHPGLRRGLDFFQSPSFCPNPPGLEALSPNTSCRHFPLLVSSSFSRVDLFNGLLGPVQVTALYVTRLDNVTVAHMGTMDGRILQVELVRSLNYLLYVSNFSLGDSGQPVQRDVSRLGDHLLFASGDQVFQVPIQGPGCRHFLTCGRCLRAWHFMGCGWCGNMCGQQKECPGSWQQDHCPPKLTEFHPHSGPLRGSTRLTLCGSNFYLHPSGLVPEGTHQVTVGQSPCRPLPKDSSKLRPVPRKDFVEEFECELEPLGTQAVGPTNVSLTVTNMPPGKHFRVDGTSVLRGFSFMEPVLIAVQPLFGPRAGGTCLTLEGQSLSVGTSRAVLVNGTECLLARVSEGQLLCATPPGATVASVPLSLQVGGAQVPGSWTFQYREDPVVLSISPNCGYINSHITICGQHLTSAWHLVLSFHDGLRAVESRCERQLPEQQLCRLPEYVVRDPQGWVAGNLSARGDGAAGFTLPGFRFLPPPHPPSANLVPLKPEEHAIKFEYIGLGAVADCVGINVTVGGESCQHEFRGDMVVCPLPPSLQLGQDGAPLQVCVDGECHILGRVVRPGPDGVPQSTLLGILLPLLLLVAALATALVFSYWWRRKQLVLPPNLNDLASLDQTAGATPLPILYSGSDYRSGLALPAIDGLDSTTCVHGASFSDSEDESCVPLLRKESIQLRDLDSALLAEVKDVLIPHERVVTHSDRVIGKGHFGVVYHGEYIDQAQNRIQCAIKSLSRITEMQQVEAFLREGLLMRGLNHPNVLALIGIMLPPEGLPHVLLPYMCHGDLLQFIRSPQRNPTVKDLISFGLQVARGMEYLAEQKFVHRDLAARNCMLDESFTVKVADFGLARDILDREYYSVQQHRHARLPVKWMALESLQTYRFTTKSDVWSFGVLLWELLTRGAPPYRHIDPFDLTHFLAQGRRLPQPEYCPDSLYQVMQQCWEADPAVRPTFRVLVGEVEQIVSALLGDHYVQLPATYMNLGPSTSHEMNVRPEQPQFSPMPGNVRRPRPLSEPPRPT

HeLa = assay: Antiproliferative activity against human HeLa cells over expressing BMK1 assessed as reduction in cell viability at 5 uM after 48 hrs by MTT assay; assay type: functional, cell-based
Summary of the method: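 HeLa cells were infected with empty adenovirus or adenovirus encoding dominant-negative BMK1(AEF). After 24 hr they were treated with or without 5 μM drug for 48 hr and read by MTT. % growth inhibition = (1 − MTT of group / MTT of Ad-EV-only cells) × 100. n = 3.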

[8] = target: STE20-like serine/threonine-protein kinase (Homo sapiens, UniProt Q9H2G2); assay: Inhibition of SLK in human HeLa cells lysate at 50 uM pre incubated for 15 mins followed by ADP acyl phosphate probe addition and measured after 10 mins by LC-MS/MS analysis relative to control; assay type: subcellular; settings: time 25.0 min
Sequence of STE20-like serine/threonine-protein kinase (Q9H2G2 whole entry, looked up): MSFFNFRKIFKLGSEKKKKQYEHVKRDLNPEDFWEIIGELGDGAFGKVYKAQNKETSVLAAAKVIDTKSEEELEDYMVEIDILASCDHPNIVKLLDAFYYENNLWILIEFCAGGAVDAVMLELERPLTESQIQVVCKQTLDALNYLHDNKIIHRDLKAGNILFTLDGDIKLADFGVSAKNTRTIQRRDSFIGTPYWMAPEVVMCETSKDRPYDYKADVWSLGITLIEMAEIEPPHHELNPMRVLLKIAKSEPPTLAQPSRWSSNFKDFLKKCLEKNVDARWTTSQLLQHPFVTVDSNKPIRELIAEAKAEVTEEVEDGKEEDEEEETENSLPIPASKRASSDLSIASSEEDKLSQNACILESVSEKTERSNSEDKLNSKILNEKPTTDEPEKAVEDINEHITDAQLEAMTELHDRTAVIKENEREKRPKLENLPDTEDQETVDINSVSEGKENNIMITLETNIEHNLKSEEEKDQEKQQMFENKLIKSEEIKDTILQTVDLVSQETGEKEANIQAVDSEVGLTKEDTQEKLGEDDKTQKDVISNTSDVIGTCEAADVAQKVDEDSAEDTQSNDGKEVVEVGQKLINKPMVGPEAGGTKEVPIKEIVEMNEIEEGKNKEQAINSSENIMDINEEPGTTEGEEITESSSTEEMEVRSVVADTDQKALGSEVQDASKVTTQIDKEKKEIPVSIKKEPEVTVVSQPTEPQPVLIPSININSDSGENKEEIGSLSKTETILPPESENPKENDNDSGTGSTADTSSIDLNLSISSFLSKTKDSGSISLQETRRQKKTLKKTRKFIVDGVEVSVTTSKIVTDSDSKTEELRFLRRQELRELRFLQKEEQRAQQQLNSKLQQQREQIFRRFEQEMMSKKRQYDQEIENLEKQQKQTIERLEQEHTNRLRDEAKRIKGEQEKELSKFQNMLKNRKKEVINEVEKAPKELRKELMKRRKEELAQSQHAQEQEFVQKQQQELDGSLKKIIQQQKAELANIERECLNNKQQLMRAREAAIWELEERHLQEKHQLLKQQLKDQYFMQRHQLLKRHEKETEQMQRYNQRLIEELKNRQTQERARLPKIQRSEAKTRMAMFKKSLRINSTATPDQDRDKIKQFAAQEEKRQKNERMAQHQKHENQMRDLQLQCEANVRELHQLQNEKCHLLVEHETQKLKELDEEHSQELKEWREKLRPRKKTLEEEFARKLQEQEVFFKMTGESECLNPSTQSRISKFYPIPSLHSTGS

RPS6KA1/RPS6KA2/RPS6KA3 = RPS6KA1/RPS6KA2/RPS6KA3 (Homo sapiens, UniProt P51812+Q15349+Q15418); assay: Inhibition of RSK1/2/3 in human HeLa cells lysate pre incubated for 15 mins followed by ATP acyl phosphate probe addition and measured after 10 mins by LC-MS/MS analysis; assay type: subcellular
[9] = target: Serine/threonine-protein kinase ULK3 (Homo sapiens, UniProt Q6PHR2); assay: Inhibition of ULK3 in human HeLa cells lysate pre incubated for 15 mins followed by ADP acyl phosphate probe addition and measured after 10 mins by LC-MS/MS analysis; assay type: subcellular
[10] = Inhibition of PKD1/2 in human HeLa cells lysate at 50 uM pre incubated for 15 mins followed by ATP acyl phosphate probe addition and measured after 10 mins by LC-MS/MS analysis relative to control; settings: 25 min, condition cancer
[11] = Inhibition of NEK6/7 in human HeLa cells lysate at 50 uM pre incubated for 15 mins followed by ATP acyl phosphate probe addition and measured after 10 mins by LC-MS/MS analysis relative to control; settings: 25 min, condition cancer
[12] = target: Cyclin-dependent kinase 2 (Homo sapiens, UniProt P24941); assay: Inhibition of CDK2 in human HeLa cells lysate at 50 uM pre incubated for 15 mins followed by ATP acyl phosphate probe addition and measured after 10 mins by LC-MS/MS analysis relative to control; assay type: subcellular; settings: time 25.0 min
Summary of the method: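 KiNativ profiling in HeLa lysate (5 mg/mL total protein). Lysate incubated 15 min with inhibitor at 50, 10, 2, 0.8 or 0 μM. ATP or ADP acylphosphate probe then added (5 μM final) and reacted 10 min. Reaction stopped with urea and analysed by targeted MS, using up to four fragment ions per kinase peptide-probe conjugate. % inhibition taken against untreated lysate. Run in duplicate.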

[13] = target: 5'-AMP-activated protein kinase catalytic subunit alpha-1 (Homo sapiens, UniProt Q13131); assay: Inhibition of AMPKalpha1 in human HeLa cells lysate pre incubated for 15 mins followed by ADP acyl phosphate probe addition and measured after 10 mins by LC-MS/MS analysis; assay type: subcellular
Summary of the method: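 HeLa cell lysates (5 mg/mL total protein) were preincubated with inhibitor at 0, 0.8, 2, 10 or 50 μM for 15 min. ATP or ADP acylphosphate probe was then added (5 μM final) for 10 min, and reactions were stopped with urea. Up to four fragment ions per kinase probe-peptide were quantified by targeted MS. % inhibition was taken relative to untreated lysate. Run in duplicate.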

[14] = Inhibition of PCTAIRE2/3 in human HeLa cells lysate at 2 uM pre incubated for 15 mins followed by ADP acyl phosphate probe addition and measured after 10 mins by LC-MS/MS analysis relative to control; settings: 25 min, condition cancer
[15] = target: Ribosomal protein S6 kinase beta-2 (Homo sapiens, UniProt Q9UBS0); assay: Inhibition of P70S6KB in human HeLa cells lysate pre incubated for 15 mins followed by ATP acyl phosphate probe addition and measured after 10 mins by LC-MS/MS analysis; assay type: subcellular
Sequence of Ribosomal protein S6 kinase beta-2 (Q9UBS0 whole entry): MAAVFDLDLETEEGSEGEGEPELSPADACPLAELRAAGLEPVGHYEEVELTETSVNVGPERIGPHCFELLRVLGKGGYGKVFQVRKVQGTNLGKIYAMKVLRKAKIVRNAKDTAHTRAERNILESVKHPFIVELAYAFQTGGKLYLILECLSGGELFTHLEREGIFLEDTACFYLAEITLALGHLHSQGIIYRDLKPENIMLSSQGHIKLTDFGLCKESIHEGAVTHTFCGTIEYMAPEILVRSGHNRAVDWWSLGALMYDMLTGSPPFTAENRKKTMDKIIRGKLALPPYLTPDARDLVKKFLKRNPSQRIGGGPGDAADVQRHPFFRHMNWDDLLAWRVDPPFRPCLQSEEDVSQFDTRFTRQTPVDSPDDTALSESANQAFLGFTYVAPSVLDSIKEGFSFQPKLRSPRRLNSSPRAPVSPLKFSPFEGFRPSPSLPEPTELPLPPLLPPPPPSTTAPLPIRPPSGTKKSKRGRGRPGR

Structure (SMILES): CCOc1cc(N2CCC(O)CC2)ccc1Nc1ncc2c(n1)N(C)c1ccccc1C(=O)N2C
- IC50 [1]: > 50 µM
- inhibition [2]: -3.7%
- inhibition [3]: 1.9%
- Activity (Lewis lung carcinoma): inactive
- inhibition [4]: 8%
- IC50 [5]: > 50 µM
- inhibition [6]: -9.8%
- IC50 [7]: > 50 µM
- Activity (HeLa): Active
- inhibition [8]: 20.9%
- IC50 (RPS6KA1/RPS6KA2/RPS6KA3): > 50 µM
- IC50 [9]: > 50 µM
- inhibition at 50 µM [10]: 13.9%
- inhibition at 50 µM [11]: -11.1%
- inhibition [12]: -1.9%
- IC50 [13]: > 50 µM
- inhibition at 2 µM [14]: 10.1%
- IC50 [15]: > 50 µM
